Source: ChEMBL document CHEMBL3259611, “Suppression of inflammatory responses by handelin, a guaianolide dimer from Chrysanthemum boreale, via downregulation of NF-κB signaling and pro-inflammatory cytokine production” (J Nat Prod, 2014)
The source made the active and inactive calls. No cut-off for these calls is given here.

Tests used:
RAW264.7 [1] = assay: Antiinflammatory activity in mouse RAW264.7 cells assessed as inhibition of LPS-induced iNOS protein expression after 16 hrs by Western blotting analysis; format: functional, cell-based
[2] = molecular target: T1, Nuclear factor NF-kappa-B p105 subunit (Mus musculus) (UniProt P25799); assay: Inhibition of LPS-induced NFkappaB P50 protein nuclear translocation in mouse RAW264.7 cells at 10 uM after 30 mins by Western blotting analysis relative to control; format: cell-based
T1 sequence (whole entry): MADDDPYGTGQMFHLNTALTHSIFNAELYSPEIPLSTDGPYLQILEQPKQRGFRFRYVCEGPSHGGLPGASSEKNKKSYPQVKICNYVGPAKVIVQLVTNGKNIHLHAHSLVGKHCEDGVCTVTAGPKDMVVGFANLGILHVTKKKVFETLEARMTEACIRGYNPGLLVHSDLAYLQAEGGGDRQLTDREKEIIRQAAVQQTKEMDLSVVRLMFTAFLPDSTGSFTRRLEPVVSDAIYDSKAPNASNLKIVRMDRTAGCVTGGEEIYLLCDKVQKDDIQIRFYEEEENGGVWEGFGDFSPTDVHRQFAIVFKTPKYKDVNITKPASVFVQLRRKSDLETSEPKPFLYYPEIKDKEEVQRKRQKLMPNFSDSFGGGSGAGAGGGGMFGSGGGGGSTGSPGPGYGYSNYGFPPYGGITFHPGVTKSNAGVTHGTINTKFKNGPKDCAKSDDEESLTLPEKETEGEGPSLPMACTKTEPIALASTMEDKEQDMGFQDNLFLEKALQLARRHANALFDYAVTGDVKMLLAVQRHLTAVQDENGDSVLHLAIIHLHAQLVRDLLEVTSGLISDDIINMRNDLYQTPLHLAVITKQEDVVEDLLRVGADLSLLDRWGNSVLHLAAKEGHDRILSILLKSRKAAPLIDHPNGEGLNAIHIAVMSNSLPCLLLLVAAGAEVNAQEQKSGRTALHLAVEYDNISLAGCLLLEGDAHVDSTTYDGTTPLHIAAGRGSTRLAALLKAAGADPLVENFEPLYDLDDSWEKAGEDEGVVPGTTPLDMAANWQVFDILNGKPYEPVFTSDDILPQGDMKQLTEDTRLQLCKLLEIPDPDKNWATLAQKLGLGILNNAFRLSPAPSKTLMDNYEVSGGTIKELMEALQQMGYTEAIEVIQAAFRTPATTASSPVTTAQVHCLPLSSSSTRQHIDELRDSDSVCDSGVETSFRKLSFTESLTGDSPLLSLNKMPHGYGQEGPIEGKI
Outline: (§1)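 Macrophages were exposed to compound for 30 min before LPS stimulation, with proteins extracted 30 min later. Nuclear extracts were prepared in Tris/KCl/NP-40 lysis buffer, then 420 mM NaCl buffer, and the cytosolic fraction was kept for IκB-α. Western blot on PVDF with ECL detection. Tests in triplicate; representative of three separate experiments.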

RAW264.7 [3] = assay: Antiinflammatory activity in mouse RAW264.7 cells assessed as inhibition LPS-induced TNF-alpha mRNA expression at 10 uM after 4 hrs by RT-PCR analysis relative to control; format: functional
Outline: (§2)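 RAW 264.7 cells stimulated with LPS (1 μg/mL) with or without compound for 4 h. Total RNA was isolated and cytokine mRNA was analysed by RT-PCR: 94 °C 4 min, then 25−30 cycles of 94/55/72 °C for 30 s each, then 72 °C 5 min. Products were run on 2% agarose and stained with SYBR-Safe. Triplicate, representative of three experiments.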

RAW264.7 [4] = assay: Antiinflammatory activity in mouse RAW264.7 cells assessed as inhibition LPS-induced IL-1beta mRNA expression at 10 uM after 4 hrs by RT-PCR analysis relative to control; format: functional; outline: as §2
[5] = molecular target: T2, Mitogen-activated protein kinase 1 and 3 (ERK2 and ERK1) (Mus musculus) (UniProt P63085+Q63844); assay: Inhibition LPS-induced ERK1/2 phosphorylation at Thr202/Tyr204 in mouse RAW264.7 cells at 10 uM administered 30 mins prior to LPS challenge measured after 30 mins by Western blotting analysis; format: cell-based
Outline: (§3)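 RAW 264.7 cells pretreated with compound for 30 min, then stimulated with LPS for 30 min. Protein extracts were Western blotted for phosphorylated ERK and JNK (SDS-PAGE, PVDF, ECL detection).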

Rattus norvegicus = assay: Antiinflammatory activity in rat paw edema model assessed as inhibition of carrageenan-induced iNOS protein expression in paw tissue at 20 mg/kg, po administered 30 mins prior to carrageenan challenge measured after 6 hrs by Western blotting analysis relative to vehicle-treated control; format: functional, organism-based; parameters: dose 20 mg/kg
Outline: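 SD rats received compound orally in 0.5% CMC-Na 30 min before subplantar injection of 0.1 mL 1% carrageenan in saline. Paws were removed at 6 h, homogenized, and iNOS, COX-2 and IL-1β were assessed by Western blot. Triplicate, representative of three experiments.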

RAW264.7 [6] = assay: Antiinflammatory activity in mouse RAW264.7 cells assessed as inhibition of LPS-induced iNOS protein expression at 10 uM after 16 hrs by Western blotting analysis relative to control; format: functional
Outline: (§4)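 RAW 264.7 cells given LPS (1 μg/mL) with or without compound for 16 h. Cell lysates were Western blotted for iNOS and COX-2 (6−15% SDS-PAGE, PVDF, ECL detection). Performed in triplicate.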

RAW264.7 [7] = assay: Antiinflammatory activity in mouse RAW264.7 cells assessed as inhibition of LPS-induced COX2 protein expression at 20 uM after 16 hrs by Western blotting analysis relative to control; format: functional; outline: as §4
RAW264.7 [8] = assay: Antiinflammatory activity in mouse RAW264.7 cells assessed as inhibition of LPS-induced iNOS mRNA expression at 10 uM after 5 hrs by RT-PCR analysis relative to control; format: functional
Outline: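 RAW 264.7 cells exposed to 1 μg/mL LPS with or without compound for 5 h. Total RNA was analysed by RT-PCR: 25−30 cycles with annealing at 55 °C. Products were separated on 2% agarose gel with SYBR-Safe staining. Experiments in triplicate.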

[9] = molecular target: Transcription factor p65 (Mus musculus) (UniProt Q04207); assay: Inhibition of LPS-induced NFkappaB P65 protein nuclear translocation in mouse RAW264.7 cells at 40 uM after 30 mins by Western blotting analysis relative to control; format: cell-based; outline: as §1
RAW264.7 [10] = assay: Inhibition of LPS-induced NFkappaB transcriptional activity in mouse RAW264.7 cells assessed as reduction of phosphorylated IkappaB-alpha level at 20 uM after 30 mins by Western blotting analysis relative to control; format: cell-based; outline: as §1
RAW264.7 [11] = assay: Antiinflammatory activity in mouse RAW264.7 cells assessed as inhibition LPS-induced IL-1beta mRNA expression at 40 uM after 4 hrs by RT-PCR analysis relative to control; format: functional; outline: as §2
[12] = molecular target: T2, Mitogen-activated protein kinase 1 and 3 (ERK2 and ERK1) (Mus musculus); assay: Inhibition LPS-induced ERK1/2 phosphorylation at Thr202/Tyr204 in mouse RAW264.7 cells at 40 uM administered 30 mins prior to LPS challenge measured after 30 mins by Western blotting analysis; format: cell-based; outline: as §3

T2 sequence (P63085 whole entry, looked up): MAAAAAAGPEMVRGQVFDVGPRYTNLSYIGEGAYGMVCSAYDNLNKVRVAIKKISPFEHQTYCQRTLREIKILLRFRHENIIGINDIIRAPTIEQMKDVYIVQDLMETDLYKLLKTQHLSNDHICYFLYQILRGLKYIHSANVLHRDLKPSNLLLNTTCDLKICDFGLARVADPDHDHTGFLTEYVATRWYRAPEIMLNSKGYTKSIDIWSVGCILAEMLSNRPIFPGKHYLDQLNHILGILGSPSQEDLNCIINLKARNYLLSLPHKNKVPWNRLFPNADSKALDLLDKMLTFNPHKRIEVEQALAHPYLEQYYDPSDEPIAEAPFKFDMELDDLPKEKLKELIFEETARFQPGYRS
T2 sequence (Q63844 whole entry, looked up): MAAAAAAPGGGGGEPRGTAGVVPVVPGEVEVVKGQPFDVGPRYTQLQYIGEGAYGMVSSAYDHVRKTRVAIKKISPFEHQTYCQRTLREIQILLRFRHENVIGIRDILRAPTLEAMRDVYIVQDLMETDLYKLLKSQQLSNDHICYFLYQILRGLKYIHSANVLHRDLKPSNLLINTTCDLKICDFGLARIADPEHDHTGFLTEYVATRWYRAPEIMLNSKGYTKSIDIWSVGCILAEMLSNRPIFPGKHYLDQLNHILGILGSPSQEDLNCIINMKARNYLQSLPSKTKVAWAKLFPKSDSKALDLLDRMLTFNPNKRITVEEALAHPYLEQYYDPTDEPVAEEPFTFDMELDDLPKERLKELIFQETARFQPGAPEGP
Chain of Transcription factor p65 (Mus musculus) (Q04207 whole entry): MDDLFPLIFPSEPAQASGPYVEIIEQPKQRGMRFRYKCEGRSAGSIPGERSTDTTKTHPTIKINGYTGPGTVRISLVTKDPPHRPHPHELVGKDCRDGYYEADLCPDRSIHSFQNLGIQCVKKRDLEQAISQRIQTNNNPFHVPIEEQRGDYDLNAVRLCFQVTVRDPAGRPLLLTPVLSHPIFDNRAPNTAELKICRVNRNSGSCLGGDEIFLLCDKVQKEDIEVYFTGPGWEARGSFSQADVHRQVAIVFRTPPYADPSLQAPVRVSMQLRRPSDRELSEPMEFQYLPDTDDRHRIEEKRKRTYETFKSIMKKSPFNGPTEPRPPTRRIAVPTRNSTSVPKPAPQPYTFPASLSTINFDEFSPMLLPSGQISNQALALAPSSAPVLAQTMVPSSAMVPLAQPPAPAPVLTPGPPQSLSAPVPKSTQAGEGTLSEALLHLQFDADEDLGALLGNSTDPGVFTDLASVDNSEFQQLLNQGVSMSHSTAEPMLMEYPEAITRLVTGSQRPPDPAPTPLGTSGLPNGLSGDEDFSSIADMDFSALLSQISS

C=C1C(=O)O[C@@H]2[C@@H]3[C@@]4(C=C[C@@]3(C)[C@]3(C4)C(=O)O[C@@H]4[C@H]5C(C)=CC[C@H]5[C@](C)(O)C[C@H](OC(C)=O)[C@H]43)[C@](C)(O)CC[C@@H]12
inhibition (RAW264.7 [1]): Dose-dependent effect | inhibition [2]: Active | fold change (FC) (RAW264.7 [3]): 0.66 | inhibition (RAW264.7 [3]): Active | fold change (FC) (RAW264.7 [4]): 0.26 | inhibition (RAW264.7 [4]): Active | fold change (FC) [5]: 0.76 | inhibition [5]: Active | inhibition (Rattus norvegicus): Active | fold change (FC) (RAW264.7 [6]): 0.61 | fold change (FC) (RAW264.7 [7]): 0.2 | fold change (FC) (RAW264.7 [8]): 0.74 | fold change (FC) [9]: 0.49 | fold change (FC) (RAW264.7 [10]): 0.55 | fold change (FC) (RAW264.7 [11]): 0.21 | fold change (FC) [12]: 0.21
